# Measured values: ChEMBL document CHEMBL1287747, “Highly active antimycobacterial derivatives of benzoxazine” (2010)
# Tested on: Mycobacterium tuberculosis
# Experiment: Antimycobacterial activity against Mycobacterium tuberculosis CNCTC My 331/88 after 14 days by microdilution method
# Type: functional
# Conditions: CNCTC My 331/88, 336 h
# Outline: (§1)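 Strains from the Czech National Collection of Type Cultures, tested by dilution micromethod in Šula semisynthetic medium. Incubated at 37 °C and read at 14 and 21 days. MIC is the lowest concentration inhibiting growth.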
row,SMILES,MIC [µM]
1,CCc1ccc(-n2c(=O)oc3ccc(Br)cc3c2=S)cc1,0.5
2,CCc1ccc(-n2c(=O)oc3ccc(Cl)cc3c2=S)cc1,0.5
3,CCc1ccc(-n2c(=O)oc3cc(Cl)ccc3c2=S)cc1,0.5
4,CC(C)c1ccc(-n2c(=O)oc3ccc(Br)cc3c2=S)cc1,0.25
5,CC(C)c1ccc(-n2c(=O)oc3ccc(Cl)cc3c2=S)cc1,0.5
6,CC(C)c1ccc(-n2c(=O)oc3ccc(F)cc3c2=S)cc1,0.25
7,Cc1ccc2c(=S)n(-c3ccc(C(C)C)cc3)c(=O)oc2c1,0.25
8,CCC(C)c1ccc(-n2c(=O)oc3ccc(Br)cc3c2=S)cc1 (stereo unspecified),0.25
9,CCC(C)c1ccc(-n2c(=O)oc3ccc(F)cc3c2=S)cc1 (stereo unspecified),0.25
10,CCC(C)c1ccc(-n2c(=O)oc3cc(C)ccc3c2=S)cc1 (stereo unspecified),0.25
11,CC(C)(C)c1ccc(-n2c(=O)oc3ccc(Cl)cc3c2=S)cc1,0.25
12,CC(C)(C)c1ccc(-n2c(=O)oc3ccc(F)cc3c2=S)cc1,0.25
13,Cc1ccc2c(=S)n(-c3ccc(C(C)(C)C)cc3)c(=O)oc2c1,0.25

# Tested on: Mycobacterium tuberculosis
# Experiment: Antimycobacterial activity against Mycobacterium tuberculosis CNCTC My 331/88 after 21 days by microdilution method
# Type: functional
# Conditions: CNCTC My 331/88, 504 h
# Outline: as §1
row,SMILES,MIC [µM]
1,CCc1ccc(-n2c(=O)oc3ccc(Br)cc3c2=S)cc1,0.5
2,CCc1ccc(-n2c(=O)oc3ccc(Cl)cc3c2=S)cc1,0.5
3,CCc1ccc(-n2c(=O)oc3cc(Cl)ccc3c2=S)cc1,0.5
4,CC(C)c1ccc(-n2c(=O)oc3ccc(Br)cc3c2=S)cc1,0.5
5,CC(C)c1ccc(-n2c(=O)oc3ccc(Cl)cc3c2=S)cc1,1
6,CC(C)c1ccc(-n2c(=O)oc3ccc(F)cc3c2=S)cc1,0.5
7,Cc1ccc2c(=S)n(-c3ccc(C(C)C)cc3)c(=O)oc2c1,0.5
8,CCC(C)c1ccc(-n2c(=O)oc3ccc(Br)cc3c2=S)cc1 (stereo unspecified),0.5
9,CCC(C)c1ccc(-n2c(=O)oc3ccc(F)cc3c2=S)cc1 (stereo unspecified),0.5
10,CCC(C)c1ccc(-n2c(=O)oc3cc(C)ccc3c2=S)cc1 (stereo unspecified),0.5
11,CC(C)(C)c1ccc(-n2c(=O)oc3ccc(Cl)cc3c2=S)cc1,0.5
12,CC(C)(C)c1ccc(-n2c(=O)oc3ccc(F)cc3c2=S)cc1,0.5
13,Cc1ccc2c(=S)n(-c3ccc(C(C)(C)C)cc3)c(=O)oc2c1,0.5

# Tested on: Mycobacterium avium
# Experiment: Antimycobacterial activity against Mycobacterium avium CNCTC My 330/88 after 14 days by microdilution method
# Type: functional
# Conditions: CNCTC My 330/88, 336 h
# Outline: as §1
row,SMILES,MIC [µM]
1,CCc1ccc(-n2c(=O)oc3ccc(Br)cc3c2=S)cc1,32
2,CCc1ccc(-n2c(=O)oc3ccc(Cl)cc3c2=S)cc1,16
3,CCc1ccc(-n2c(=O)oc3cc(Cl)ccc3c2=S)cc1,8
4,CC(C)c1ccc(-n2c(=O)oc3ccc(Br)cc3c2=S)cc1,4
5,CC(C)c1ccc(-n2c(=O)oc3ccc(Cl)cc3c2=S)cc1,32
6,CC(C)c1ccc(-n2c(=O)oc3ccc(F)cc3c2=S)cc1,0.5
7,Cc1ccc2c(=S)n(-c3ccc(C(C)C)cc3)c(=O)oc2c1,0.5
8,CCC(C)c1ccc(-n2c(=O)oc3ccc(Br)cc3c2=S)cc1 (stereo unspecified),16
9,CCC(C)c1ccc(-n2c(=O)oc3ccc(F)cc3c2=S)cc1 (stereo unspecified),1
10,CCC(C)c1ccc(-n2c(=O)oc3cc(C)ccc3c2=S)cc1 (stereo unspecified),0.5
11,CC(C)(C)c1ccc(-n2c(=O)oc3ccc(Cl)cc3c2=S)cc1,1
12,CC(C)(C)c1ccc(-n2c(=O)oc3ccc(F)cc3c2=S)cc1,0.5
13,Cc1ccc2c(=S)n(-c3ccc(C(C)(C)C)cc3)c(=O)oc2c1,0.25

# Tested on: Mycobacterium avium
# Experiment: Antimycobacterial activity against Mycobacterium avium CNCTC My 330/88 after 21 days by microdilution method
# Type: functional
# Conditions: CNCTC My 330/88, 504 h
# Outline: as §1
row,SMILES,MIC [µM]
1,CCc1ccc(-n2c(=O)oc3ccc(Br)cc3c2=S)cc1,32
2,CCc1ccc(-n2c(=O)oc3ccc(Cl)cc3c2=S)cc1,16
3,CCc1ccc(-n2c(=O)oc3cc(Cl)ccc3c2=S)cc1,8
4,CC(C)c1ccc(-n2c(=O)oc3ccc(Br)cc3c2=S)cc1,8
5,CC(C)c1ccc(-n2c(=O)oc3ccc(Cl)cc3c2=S)cc1,125
6,CC(C)c1ccc(-n2c(=O)oc3ccc(F)cc3c2=S)cc1,1
7,Cc1ccc2c(=S)n(-c3ccc(C(C)C)cc3)c(=O)oc2c1,1
8,CCC(C)c1ccc(-n2c(=O)oc3ccc(Br)cc3c2=S)cc1 (stereo unspecified),32
9,CCC(C)c1ccc(-n2c(=O)oc3ccc(F)cc3c2=S)cc1 (stereo unspecified),1
10,CCC(C)c1ccc(-n2c(=O)oc3cc(C)ccc3c2=S)cc1 (stereo unspecified),0.5
11,CC(C)(C)c1ccc(-n2c(=O)oc3ccc(Cl)cc3c2=S)cc1,2
12,CC(C)(C)c1ccc(-n2c(=O)oc3ccc(F)cc3c2=S)cc1,1
13,Cc1ccc2c(=S)n(-c3ccc(C(C)(C)C)cc3)c(=O)oc2c1,0.5

# Tested on: Mycobacterium kansasii
# Experiment: Antimycobacterial activity against Mycobacterium kansasii CNCTC My 235/80 after 14 days by microdilution method
# Type: functional
# Conditions: CNCTC My 235/80, 336 h
# Outline: as §1
row,SMILES,MIC [µM]
1,CCc1ccc(-n2c(=O)oc3ccc(Br)cc3c2=S)cc1,8
2,CCc1ccc(-n2c(=O)oc3ccc(Cl)cc3c2=S)cc1,8
3,CCc1ccc(-n2c(=O)oc3cc(Cl)ccc3c2=S)cc1,8
4,CC(C)c1ccc(-n2c(=O)oc3ccc(Br)cc3c2=S)cc1,32
5,CC(C)c1ccc(-n2c(=O)oc3ccc(Cl)cc3c2=S)cc1,8
6,CC(C)c1ccc(-n2c(=O)oc3ccc(F)cc3c2=S)cc1,2
7,Cc1ccc2c(=S)n(-c3ccc(C(C)C)cc3)c(=O)oc2c1,2
8,CCC(C)c1ccc(-n2c(=O)oc3ccc(Br)cc3c2=S)cc1 (stereo unspecified),4
9,CCC(C)c1ccc(-n2c(=O)oc3ccc(F)cc3c2=S)cc1 (stereo unspecified),4
10,CCC(C)c1ccc(-n2c(=O)oc3cc(C)ccc3c2=S)cc1 (stereo unspecified),1
11,CC(C)(C)c1ccc(-n2c(=O)oc3ccc(Cl)cc3c2=S)cc1,8
12,CC(C)(C)c1ccc(-n2c(=O)oc3ccc(F)cc3c2=S)cc1,4
13,Cc1ccc2c(=S)n(-c3ccc(C(C)(C)C)cc3)c(=O)oc2c1,2

# Tested on: Mycobacterium kansasii
# Experiment: Antimycobacterial activity against Mycobacterium kansasii CNCTC My 235/80 after 21 days by microdilution method
# Type: functional
# Conditions: CNCTC My 235/80, 504 h
# Outline: as §1
row,SMILES,MIC [µM]
1,CCc1ccc(-n2c(=O)oc3ccc(Br)cc3c2=S)cc1,16
2,CCc1ccc(-n2c(=O)oc3ccc(Cl)cc3c2=S)cc1,8
3,CCc1ccc(-n2c(=O)oc3cc(Cl)ccc3c2=S)cc1,8
4,CC(C)c1ccc(-n2c(=O)oc3ccc(Br)cc3c2=S)cc1,62.5
5,CC(C)c1ccc(-n2c(=O)oc3ccc(Cl)cc3c2=S)cc1,16
6,CC(C)c1ccc(-n2c(=O)oc3ccc(F)cc3c2=S)cc1,4
7,Cc1ccc2c(=S)n(-c3ccc(C(C)C)cc3)c(=O)oc2c1,4
8,CCC(C)c1ccc(-n2c(=O)oc3ccc(Br)cc3c2=S)cc1 (stereo unspecified),8
9,CCC(C)c1ccc(-n2c(=O)oc3ccc(F)cc3c2=S)cc1 (stereo unspecified),4
10,CCC(C)c1ccc(-n2c(=O)oc3cc(C)ccc3c2=S)cc1 (stereo unspecified),2
11,CC(C)(C)c1ccc(-n2c(=O)oc3ccc(Cl)cc3c2=S)cc1,8
12,CC(C)(C)c1ccc(-n2c(=O)oc3ccc(F)cc3c2=S)cc1,8
13,Cc1ccc2c(=S)n(-c3ccc(C(C)(C)C)cc3)c(=O)oc2c1,2

# Tested on: Mycobacterium kansasii
# Experiment: Antimycobacterial activity against Mycobacterium kansasii 6509/96 after 14 days by microdilution method
# Type: functional
# Conditions: 6509/96, 336 h
# Outline: (§2)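 Clinical isolate that, unlike the standard strain, is not isoniazid-resistant. Tested by dilution micromethod in Šula semisynthetic medium, with compounds added in DMSO at final 1000 down to 0.25 µmol/L in twofold steps. Löwenstein-Jensen plate used as inoculum sterility and growth control. Incubated at 37 °C and read at 14 and 21 days. MIC is the lowest concentration inhibiting growth.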
row,SMILES,MIC [µM]
1,Cc1ccc2c(=O)n(-c3ccc(C(C)C)cc3)c(=O)oc2c1,32
2,CCC(C)c1ccc(-n2c(=O)oc3cc(C)ccc3c2=O)cc1 (stereo unspecified),32
3,CCc1ccc(-n2c(=O)oc3ccc(Br)cc3c2=S)cc1,4
4,CCc1ccc(-n2c(=O)oc3ccc(Cl)cc3c2=S)cc1,4
5,CCc1ccc(-n2c(=O)oc3cc(Cl)ccc3c2=S)cc1,8
6,CC(C)c1ccc(-n2c(=O)oc3ccc(Br)cc3c2=S)cc1,4
7,CC(C)c1ccc(-n2c(=O)oc3ccc(Cl)cc3c2=S)cc1,1
8,CC(C)c1ccc(-n2c(=O)oc3ccc(F)cc3c2=S)cc1,4
9,Cc1ccc2c(=S)n(-c3ccc(C(C)C)cc3)c(=O)oc2c1,1
10,CCC(C)c1ccc(-n2c(=O)oc3ccc(Br)cc3c2=S)cc1 (stereo unspecified),2
11,CCC(C)c1ccc(-n2c(=O)oc3ccc(F)cc3c2=S)cc1 (stereo unspecified),2
12,CCC(C)c1ccc(-n2c(=O)oc3cc(C)ccc3c2=S)cc1 (stereo unspecified),0.5
13,CC(C)(C)c1ccc(-n2c(=O)oc3ccc(Cl)cc3c2=S)cc1,4
14,CC(C)(C)c1ccc(-n2c(=O)oc3ccc(F)cc3c2=S)cc1,8
15,Cc1ccc2c(=S)n(-c3ccc(C(C)(C)C)cc3)c(=O)oc2c1,1

# Tested on: Mycobacterium kansasii
# Experiment: Antimycobacterial activity against Mycobacterium kansasii 6509/96 after 21 days by microdilution method
# Type: functional
# Conditions: 6509/96, 504 h
# Outline: as §2
row,SMILES,MIC [µM]
1,CCc1ccc(-n2c(=O)oc3ccc(Br)cc3c2=S)cc1,8
2,CCc1ccc(-n2c(=O)oc3ccc(Cl)cc3c2=S)cc1,4
3,CCc1ccc(-n2c(=O)oc3cc(Cl)ccc3c2=S)cc1,8
4,CC(C)c1ccc(-n2c(=O)oc3ccc(Br)cc3c2=S)cc1,8
5,CC(C)c1ccc(-n2c(=O)oc3ccc(Cl)cc3c2=S)cc1,2
6,CC(C)c1ccc(-n2c(=O)oc3ccc(F)cc3c2=S)cc1,4
7,Cc1ccc2c(=S)n(-c3ccc(C(C)C)cc3)c(=O)oc2c1,2
8,CCC(C)c1ccc(-n2c(=O)oc3ccc(Br)cc3c2=S)cc1 (stereo unspecified),4
9,CCC(C)c1ccc(-n2c(=O)oc3ccc(F)cc3c2=S)cc1 (stereo unspecified),4
10,CCC(C)c1ccc(-n2c(=O)oc3cc(C)ccc3c2=S)cc1 (stereo unspecified),1
11,CC(C)(C)c1ccc(-n2c(=O)oc3ccc(Cl)cc3c2=S)cc1,8
12,CC(C)(C)c1ccc(-n2c(=O)oc3ccc(F)cc3c2=S)cc1,8
13,Cc1ccc2c(=S)n(-c3ccc(C(C)(C)C)cc3)c(=O)oc2c1,1
